Key:
[1] = biological target: Proto-oncogene tyrosine-protein kinase Src (Homo sapiens, UniProt P12931); assay: Inhibition of human src
[2] = biological target: Serine-protein kinase ATM (Homo sapiens, UniProt Q13315); assay: Inhibition of ATM (unknown origin)
[3] = biological target: Epidermal growth factor receptor (Homo sapiens, UniProt P00533); assay: Inhibition of human EGFR
Focal adhesion kinase 1 = Focal adhesion kinase 1 (Homo sapiens, UniProt Q05397); assay: Inhibition of human FAK
[4] = biological target: Serine/threonine-protein kinase PAK 1 (Homo sapiens, UniProt Q13153); assay: Inhibition of human PAK1
Rattus norvegicus [5] = organism: Rattus norvegicus; assay: Inhibition of rat AMPK at 10 uM relative to control
[6] = biological target: MAP kinase-activated protein kinase 2 (Homo sapiens) (UniProt P49137); assay: Inhibition of MAPK Activated Protein Kinase-2 (unknown origin) at 10 uM relative to control
[7] = Inhibition of […] mouse thymoma viral oncogene homolog 1 (unknown origin) at 10 uM relative to control; conditions: Homo sapiens, condition thrombotic disease
[8] = biological target: Dual specificity tyrosine-phosphorylation-regulated kinase 1A (Rattus norvegicus) (UniProt Q63470); assay: Inhibition of rat DYRK1A at 10 uM relative to control
[9] = biological target: Calcium/calmodulin-dependent protein kinase type 1 (Homo sapiens) (UniProt Q14012); assay: Inhibition of human CAMK at 10 uM relative to control
Calcium/calmodulin-dependent protein kinase type 1 (Homo sapiens), sequence (Q14012 whole entry, looked up): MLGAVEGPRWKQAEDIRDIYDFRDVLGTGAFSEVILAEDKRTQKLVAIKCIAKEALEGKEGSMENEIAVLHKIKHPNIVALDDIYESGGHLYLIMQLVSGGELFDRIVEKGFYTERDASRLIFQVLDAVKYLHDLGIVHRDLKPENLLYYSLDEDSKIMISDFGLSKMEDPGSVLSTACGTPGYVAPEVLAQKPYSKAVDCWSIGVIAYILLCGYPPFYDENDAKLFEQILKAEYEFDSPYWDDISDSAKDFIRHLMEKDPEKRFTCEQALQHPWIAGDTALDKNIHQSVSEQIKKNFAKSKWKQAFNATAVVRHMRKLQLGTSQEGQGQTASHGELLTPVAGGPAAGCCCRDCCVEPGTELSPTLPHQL

[10] = biological target: Serine/threonine-protein kinase Chk2 (Homo sapiens) (UniProt O96017); assay: Inhibition of human CHK2 at 10 uM relative to control
Serine/threonine-protein kinase Chk2 (Homo sapiens), sequence (O96017 whole entry): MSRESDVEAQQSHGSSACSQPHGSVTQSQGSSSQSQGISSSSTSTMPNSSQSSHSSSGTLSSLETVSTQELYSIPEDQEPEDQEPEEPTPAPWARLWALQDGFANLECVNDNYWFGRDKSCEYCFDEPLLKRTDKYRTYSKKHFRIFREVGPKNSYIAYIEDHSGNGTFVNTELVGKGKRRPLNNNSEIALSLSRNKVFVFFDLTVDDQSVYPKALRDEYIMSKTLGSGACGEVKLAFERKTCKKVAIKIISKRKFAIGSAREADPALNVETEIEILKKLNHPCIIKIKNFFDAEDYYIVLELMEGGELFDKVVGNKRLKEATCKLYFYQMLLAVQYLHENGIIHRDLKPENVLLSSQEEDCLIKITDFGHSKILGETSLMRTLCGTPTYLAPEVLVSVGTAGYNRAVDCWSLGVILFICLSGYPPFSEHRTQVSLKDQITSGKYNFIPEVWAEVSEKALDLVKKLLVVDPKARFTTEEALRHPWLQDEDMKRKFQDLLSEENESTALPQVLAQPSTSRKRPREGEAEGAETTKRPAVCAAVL

[11] = biological target: MAP kinase-interacting serine/threonine-protein kinase 2 (Homo sapiens) (UniProt Q9HBH9); assay: Inhibition of human MNK2 at 10 uM relative to control
MAP kinase-interacting serine/threonine-protein kinase 2 (Homo sapiens), sequence (Q9HBH9 whole entry, looked up): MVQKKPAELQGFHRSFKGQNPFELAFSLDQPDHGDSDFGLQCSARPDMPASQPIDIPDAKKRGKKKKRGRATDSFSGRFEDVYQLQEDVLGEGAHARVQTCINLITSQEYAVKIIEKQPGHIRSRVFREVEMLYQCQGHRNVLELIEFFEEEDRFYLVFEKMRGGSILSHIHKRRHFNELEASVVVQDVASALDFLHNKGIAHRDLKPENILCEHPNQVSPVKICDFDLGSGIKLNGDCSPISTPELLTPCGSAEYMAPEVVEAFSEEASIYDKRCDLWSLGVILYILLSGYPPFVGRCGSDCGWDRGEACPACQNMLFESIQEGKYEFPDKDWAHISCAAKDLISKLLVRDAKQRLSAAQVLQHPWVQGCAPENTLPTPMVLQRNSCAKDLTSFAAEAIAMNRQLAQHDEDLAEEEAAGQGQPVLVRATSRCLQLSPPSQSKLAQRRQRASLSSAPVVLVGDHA

[12] = biological target: Serine/threonine-protein kinase Nek7 (Homo sapiens) (UniProt Q8TDX7); assay: Inhibition of human NEK7 at 10 uM relative to control
[13] = biological target: Serine/threonine-protein kinase N2 (Homo sapiens) (UniProt Q16513); assay: Inhibition of human PRK2 at 10 uM relative to control
[14] = biological target: SRSF protein kinase 1 (Homo sapiens) (UniProt Q96SB4); assay: Inhibition of human SRPK1 at 10 uM relative to control
SRSF protein kinase 1 (Homo sapiens), sequence (Q96SB4 whole entry): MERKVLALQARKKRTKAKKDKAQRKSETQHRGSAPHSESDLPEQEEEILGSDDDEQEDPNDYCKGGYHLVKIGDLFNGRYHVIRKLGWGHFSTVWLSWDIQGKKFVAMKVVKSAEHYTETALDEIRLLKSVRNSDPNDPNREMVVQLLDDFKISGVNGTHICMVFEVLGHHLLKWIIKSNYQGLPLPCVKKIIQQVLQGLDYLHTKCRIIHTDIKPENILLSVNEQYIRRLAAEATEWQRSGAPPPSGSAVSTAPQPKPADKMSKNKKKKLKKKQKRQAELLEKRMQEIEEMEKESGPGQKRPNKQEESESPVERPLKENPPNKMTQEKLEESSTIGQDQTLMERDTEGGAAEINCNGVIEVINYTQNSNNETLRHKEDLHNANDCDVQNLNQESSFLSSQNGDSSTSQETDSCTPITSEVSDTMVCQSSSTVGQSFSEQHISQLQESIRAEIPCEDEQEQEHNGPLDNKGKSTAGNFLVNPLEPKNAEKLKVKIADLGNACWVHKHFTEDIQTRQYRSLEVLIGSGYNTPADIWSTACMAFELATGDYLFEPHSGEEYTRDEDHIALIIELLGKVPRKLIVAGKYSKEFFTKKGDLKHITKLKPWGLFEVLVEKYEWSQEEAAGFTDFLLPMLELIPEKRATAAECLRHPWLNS

[15] = biological target: Mitogen-activated protein kinase 9 (Homo sapiens) (UniProt P45984); assay: Inhibition of human MAPK9 at 10 uM relative to control
[16] = biological target: Protein kinase C zeta type (Homo sapiens) (UniProt Q05513); assay: Inhibition of human PKCz at 10 uM relative to control
[17] = biological target: Serine/threonine-protein kinase BRSK2 (Homo sapiens) (UniProt Q8IWQ3); assay: Inhibition of human BRSK2 at 10 uM relative to control
Serine/threonine-protein kinase BRSK2 (Homo sapiens), sequence (Q8IWQ3 whole entry): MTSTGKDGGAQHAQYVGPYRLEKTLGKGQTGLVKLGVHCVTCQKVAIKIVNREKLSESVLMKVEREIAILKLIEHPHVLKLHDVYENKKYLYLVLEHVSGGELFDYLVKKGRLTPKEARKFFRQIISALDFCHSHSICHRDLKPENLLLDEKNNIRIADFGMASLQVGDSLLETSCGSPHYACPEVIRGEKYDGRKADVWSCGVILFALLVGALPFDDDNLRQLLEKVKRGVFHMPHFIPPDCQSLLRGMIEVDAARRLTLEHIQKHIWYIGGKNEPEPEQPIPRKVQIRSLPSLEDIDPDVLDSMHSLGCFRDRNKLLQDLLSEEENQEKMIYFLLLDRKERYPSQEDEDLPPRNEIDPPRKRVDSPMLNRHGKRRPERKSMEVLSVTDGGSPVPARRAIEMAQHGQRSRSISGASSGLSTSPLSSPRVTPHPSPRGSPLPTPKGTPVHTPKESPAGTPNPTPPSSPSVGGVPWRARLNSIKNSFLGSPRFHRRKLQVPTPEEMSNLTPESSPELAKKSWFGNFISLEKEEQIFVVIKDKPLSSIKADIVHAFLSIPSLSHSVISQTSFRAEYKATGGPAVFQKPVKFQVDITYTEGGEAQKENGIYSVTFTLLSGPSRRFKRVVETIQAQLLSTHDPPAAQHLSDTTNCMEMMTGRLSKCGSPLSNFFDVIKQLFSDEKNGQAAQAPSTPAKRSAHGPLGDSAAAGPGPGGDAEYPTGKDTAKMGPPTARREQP

[18] = biological target: Mitogen-activated protein kinase 12 (Homo sapiens) (UniProt P53778); assay: Inhibition of human MAPK12 at 10 uM relative to control
[19] = biological target: Serine/threonine-protein kinase Nek2 (Homo sapiens) (UniProt P51955); assay: Inhibition of human NEK2a at 10 uM relative to control
Serine/threonine-protein kinase Nek2 (Homo sapiens), sequence (P51955 whole entry): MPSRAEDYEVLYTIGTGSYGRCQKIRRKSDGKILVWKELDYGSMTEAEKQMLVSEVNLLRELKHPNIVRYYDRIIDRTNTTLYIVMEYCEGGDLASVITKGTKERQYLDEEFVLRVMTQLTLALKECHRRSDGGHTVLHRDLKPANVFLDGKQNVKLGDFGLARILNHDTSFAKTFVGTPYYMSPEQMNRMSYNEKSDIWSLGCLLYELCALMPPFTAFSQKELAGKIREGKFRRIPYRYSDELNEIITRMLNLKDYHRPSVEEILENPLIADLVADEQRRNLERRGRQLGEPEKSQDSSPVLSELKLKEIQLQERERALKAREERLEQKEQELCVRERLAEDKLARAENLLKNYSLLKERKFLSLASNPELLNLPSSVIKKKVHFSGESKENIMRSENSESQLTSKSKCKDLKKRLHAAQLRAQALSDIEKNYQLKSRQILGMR

[20] = Inhibition of PI3Kbeta in Beagle dog whole blood assessed as reduction in ADP-induced platelet aggregation at 1 uM preincubated for 5 mins followed by ADP addition and measured for 6 mins by impedance aggregometry relative to control; conditions: Canis lupus familiaris, 11 min, condition thrombotic disease
[21] = Plasma concentration in Sprague-Dawley rat hyperinsulinemic-euglycemic glucose clamp model at […], iv for 2 mins followed by 300 ug/kg/min, iv for 28 mins; type: ADME, organism-based; conditions: time 30 min
Outline: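 Plasma drug levels were sampled during the drug-infusion clamp period (Clamp2) in anesthetized rats under a human-insulin hyperinsulinemic–euglycemic clamp. I.v. regimens were 1000 μg kg−1 + 50 μg kg min−1 or 6000 μg kg−1 + 300 μg kg min−1; mean ± SEM, n = 4–5/group.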

Rattus norvegicus [22] = assay: Insulin sensitizing activity in Sprague-Dawley rat hyperinsulinemic-euglycemic glucose clamp model assessed as glucose level during infusion of human insulin at 1000 ug/kg/min, iv for 2 mins followed by 50 ug/kg/min, iv for 28 mins measured during clamp 1 by colorimetry (reference value: 8.4 +/- 0.8 mM); type: functional; conditions: time 30 min, 0.5 h
Outline: (§1)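 Anesthetized rats; hyperinsulinemic–euglycemic clamp with human insulin infused. A baseline clamp (Clamp1) was followed by a second clamp (Clamp2) with vehicle or drug i.v. The drug was given as a low dose (1000 μg kg−1 + 50 μg kg min−1) or a high dose (6000 μg kg−1 + 300 μg kg min−1). Steady-state glucose infusion rate for euglycemia was recorded, with plasma glucose, human insulin and total insulin; mean ± SEM, n = 4–5/group.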

Rattus norvegicus [23] = assay: Insulin sensitizing activity in Sprague-Dawley rat hyperinsulinemic-euglycemic glucose clamp model assessed as basal glucose level during infusion of human insulin at 6000 ug/kg/min, iv for 2 mins followed by 300 ug/kg/min, iv for 28 mins by colorimetry (reference value: 8.1 +/- 0.7 mM); type: functional; conditions: time 30 min, 0.5 h; outline: as §1
Rattus norvegicus [24] = assay: Insulin sensitizing activity in Sprague-Dawley rat hyperinsulinemic-euglycemic glucose clamp model assessed as human insulin level during infusion of human insulin at 6000 ug/kg/min, iv for 2 mins followed by 300 ug/kg/min, iv for 28 mins measured during clamp 2 (reference value: 1.8 +/- 0.1 nM); type: functional; conditions: time 30 min, 0.5 h; outline: as §1
Rattus norvegicus [25] = assay: Insulin sensitizing activity in Sprague-Dawley rat hyperinsulinemic-euglycemic glucose clamp model assessed as basal total insulin level during infusion of human insulin at 6000 ug/kg/min, iv for 2 mins followed by 300 ug/kg/min, iv for 28 mins (reference value: 0.3 +/- 0.1 nM); type: functional; conditions: time 30 min, 0.5 h; outline: as §1
Rattus norvegicus [26] = assay: Insulin sensitizing activity in Sprague-Dawley rat hyperinsulinemic-euglycemic glucose clamp model assessed as total insulin level during infusion of human insulin at 6000 ug/kg/min, iv for 2 mins followed by 300 ug/kg/min, iv for 28 mins measured during clamp 2 (reference value: 2.2 +/- 0.1 nM); type: functional; conditions: time 30 min, 0.5 h; outline: as §1
[27] = Toxicity in Sprague-Dawley rat hyperinsulinemic-euglycemic glucose clamp model assessed as change in heart rate at 1000 ug/kg/min, iv for 2 mins followed by 50 ug/kg/min, iv for 28 mins; type: organism-based; conditions: in vivo, 0.5 h, time 30 min
Outline: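 Anesthetized rats underwent two consecutive hyperinsulinemic–euglycemic clamps with human insulin infusion: a baseline Clamp1, then Clamp2 with vehicle or AZD6482 i.v. (n = 4–5/group). Blood pressure and heart rate were followed during control periods and after drug administration. Steady-state glucose infusion rate maintained euglycemia.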

[28] = Elimination half life in human at 40.5 to 455.8 mg, iv administered for 3 hrs via infusion by LC-MS/MS analysis; type: ADME, organism-based; conditions: in vivo, dose 40.5-455.8 mg, read-out: beta t1/2
Outline: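 Randomized, double-blind, placebo-controlled single ascending-dose study in healthy male volunteers aged 18–36. Each subject received a 3-h i.v. infusion (0.9–455.8 mg). Plasma levels were measured by protein precipitation and LC-MS/MS (LLOQ 0.005 μm), with non-compartmental PK analysis. Half-life was calculated only for the four highest dose groups. The 3-h sample was taken as Css.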

[29] = Renal clearance (0 to 24 hrs) in human at 121.5 to 364.5 mg, iv administered for 3 hrs via infusion by LC-MS/MS analysis; conditions: in vivo

Epidermal growth factor receptor, sequence (P00533 whole entry): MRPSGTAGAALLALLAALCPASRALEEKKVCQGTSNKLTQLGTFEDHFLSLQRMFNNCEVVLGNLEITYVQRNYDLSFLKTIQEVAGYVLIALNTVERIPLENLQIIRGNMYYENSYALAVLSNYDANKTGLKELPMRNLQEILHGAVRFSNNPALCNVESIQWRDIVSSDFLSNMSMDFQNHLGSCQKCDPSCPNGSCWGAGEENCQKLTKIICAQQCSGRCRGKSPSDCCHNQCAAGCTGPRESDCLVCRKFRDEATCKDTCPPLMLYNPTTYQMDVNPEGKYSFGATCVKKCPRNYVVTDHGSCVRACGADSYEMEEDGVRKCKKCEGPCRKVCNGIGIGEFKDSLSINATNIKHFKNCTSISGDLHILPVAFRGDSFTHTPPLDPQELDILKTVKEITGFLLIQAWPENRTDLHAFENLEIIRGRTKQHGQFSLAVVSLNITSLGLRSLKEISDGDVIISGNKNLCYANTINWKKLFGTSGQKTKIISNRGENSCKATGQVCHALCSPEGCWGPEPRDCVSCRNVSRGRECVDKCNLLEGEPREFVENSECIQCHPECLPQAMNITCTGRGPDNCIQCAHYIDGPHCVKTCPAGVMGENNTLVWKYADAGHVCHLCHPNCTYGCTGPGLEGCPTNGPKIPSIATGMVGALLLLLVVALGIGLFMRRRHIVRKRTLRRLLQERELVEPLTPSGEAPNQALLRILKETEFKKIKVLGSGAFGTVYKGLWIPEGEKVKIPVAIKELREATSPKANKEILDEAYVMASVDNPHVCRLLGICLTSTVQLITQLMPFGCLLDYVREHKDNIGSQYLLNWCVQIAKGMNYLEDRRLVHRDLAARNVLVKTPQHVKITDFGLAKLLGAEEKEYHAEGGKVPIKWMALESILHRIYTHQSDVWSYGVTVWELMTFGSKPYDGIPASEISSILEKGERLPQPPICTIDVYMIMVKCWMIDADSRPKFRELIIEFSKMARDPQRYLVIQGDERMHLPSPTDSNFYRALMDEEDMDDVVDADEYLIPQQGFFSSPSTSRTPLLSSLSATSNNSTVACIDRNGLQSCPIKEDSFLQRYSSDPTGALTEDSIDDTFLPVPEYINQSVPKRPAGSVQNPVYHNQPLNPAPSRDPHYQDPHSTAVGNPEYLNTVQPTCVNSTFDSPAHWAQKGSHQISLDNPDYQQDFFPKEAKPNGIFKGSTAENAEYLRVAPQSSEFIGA
Proto-oncogene tyrosine-protein kinase Src, sequence (P12931 2-536 limits assumed): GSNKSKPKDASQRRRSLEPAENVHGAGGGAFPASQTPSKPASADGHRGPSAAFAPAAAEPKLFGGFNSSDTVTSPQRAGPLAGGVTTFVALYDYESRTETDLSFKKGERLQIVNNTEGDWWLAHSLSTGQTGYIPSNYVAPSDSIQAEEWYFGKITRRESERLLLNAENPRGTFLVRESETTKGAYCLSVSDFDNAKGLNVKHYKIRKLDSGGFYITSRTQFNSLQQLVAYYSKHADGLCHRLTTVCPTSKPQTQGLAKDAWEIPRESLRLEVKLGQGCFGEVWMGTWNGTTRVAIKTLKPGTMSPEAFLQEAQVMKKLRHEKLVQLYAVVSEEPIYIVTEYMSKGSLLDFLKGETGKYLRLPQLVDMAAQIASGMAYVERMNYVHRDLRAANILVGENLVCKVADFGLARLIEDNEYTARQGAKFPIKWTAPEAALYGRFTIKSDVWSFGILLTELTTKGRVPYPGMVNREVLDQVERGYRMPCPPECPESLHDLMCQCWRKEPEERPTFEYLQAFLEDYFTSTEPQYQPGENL

Cc1cc([C@@H](C)Nc2ccccc2C(=O)O)c2nc(N3CCOCC3)cc(=O)n2c1 [AZD-6482]
IC50 [1]: 37 µM | IC50 [2]: > 30 µM | IC50 [3]: > 298 µM | IC50 (Focal adhesion kinase 1): > 1000 µM | IC50 [4]: > 336 µM | inhibition (Rattus norvegicus [5]): 14% | inhibition [6]: 13% | inhibition at 10 µM [7]: 2.1% | inhibition [8]: 9% | inhibition [9]: 9.7% | inhibition [10]: 9.9% | inhibition [11]: 6.2% | inhibition [12]: 7.1% | inhibition [13]: -2.9% | inhibition [14]: -9.4% | inhibition [15]: 0.2% | inhibition [16]: 13% | inhibition [17]: 2.5% | inhibition [18]: 3.4% | inhibition [19]: 1.3% | inhibition at 1 µM [20]: > 80% | concentration at 0.5 h [21]: 26.8 µM | Activity (Rattus norvegicus [22]): 7.3 mM | Activity (Rattus norvegicus [23]): 7.7 mM | Activity (Rattus norvegicus [24]): 2.3 nM | Activity (Rattus norvegicus [25]): 0.4 nM | Activity (Rattus norvegicus [26]): 3.4 nM | Activity [27]: Non-Toxic | half-life [28]: ~20 min | CL renal at 3 h [29]: 1.5 mL/min

From ChEMBL document CHEMBL5678808, “Human target validation of phosphoinositide 3-kinase (PI3K)β: effects on platelets and insulin sensitivity, using AZD6482 a novel PI3Kβ inhibitor” (J Thromb Haemost, 2012)
